Experimental data: ChEMBL document CHEMBL4325889, “Natural products hybrids: 3,5,4'-Trimethoxystilbene-5,6,7-trimethoxyflavone chimeric analogs as potential cytotoxic agents against diverse human cancer cells” (Eur J Med Chem, 2019)

Legend:
Assay type in all cases: functional
CCRF-CEM = test: Growth inhibition of human CCRF-CEM cells at 10 uM after 48 hrs by SRB assay relative to control; settings: read-out: GI
Method in brief: (§1)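 Screened at the National Cancer Institute by the standard NCI protocol using the sulforhodamine B assay, which measures cellular protein. Single dose of 10 µM. Result is percent growth inhibition; values above 100% mean cell number fell below the initial population. Values are the average of duplicates.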

HL-60(TB) = test: Growth inhibition of human HL-60(TB) cells at 10 uM after 48 hrs by SRB assay relative to control; settings: HL-60, 48 h, read-out: GI
Method in brief: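 Run at NCI under its standard single-dose protocol against a leukemia cell panel. Cells were exposed to 10 µM; growth was read by sulforhodamine B staining of cellular protein and expressed as % growth inhibition versus untreated control. Values above 100% mean the cell population fell below the starting count (cytocidal). Each value is the average of duplicates.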

K562 = test: Growth inhibition of human K562 cells at 10 uM after 48 hrs by SRB assay relative to control; settings: K562, 48 h, read-out: GI; method in brief: as §1
RPMI-8226 = test: Growth inhibition of human RPMI8226 cells at 10 uM after 48 hrs by SRB assay relative to control; settings: RPMI-8226, 48 h, read-out: GI; method in brief: as §1
SR = test: Growth inhibition of human SR cells at 10 uM after 48 hrs by SRB assay relative to control; settings: read-out: GI
Method in brief: (§2)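 NCI screen against its human cancer cell line panel by the standard NCI protocol, SRB protein stain. Single dose of 10 μM. Percent growth inhibition versus control; values above 100% mean the cell population fell below the starting number. Each value is the mean of duplicates.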

A549 = test: Growth inhibition of human A549 cells at 10 uM after 48 hrs by SRB assay relative to control; settings: A549, 48 h, read-out: GI; method in brief: as §1
HOP-92 = test: Growth inhibition of human HOP92 cells at 10 uM after 48 hrs by SRB assay relative to control; settings: HOP-92, 48 h, read-out: GI; method in brief: as §1
NCI-H226 = test: Growth inhibition of human NCI-H226 cells at 10 uM after 48 hrs by SRB assay relative to control; settings: NCI-H226, 48 h, read-out: GI; method in brief: as §1
NCI-H23 = test: Growth inhibition of human NCI-H23 cells at 10 uM after 48 hrs by SRB assay relative to control; settings: NCI-H23, 48 h, read-out: GI; method in brief: as §1
NCI-H322M = test: Growth inhibition of human NCI-H322M cells at 10 uM after 48 hrs by SRB assay relative to control; settings: read-out: GI; method in brief: as §1
COLO 205 = test: Growth inhibition of human COLO205 cells at 10 uM after 48 hrs by SRB assay relative to control; settings: COLO 205, 48 h, read-out: GI; method in brief: as §1
HCC 2998 = test: Growth inhibition of human HCC2998 cells at 10 uM after 48 hrs by SRB assay relative to control; settings: HCC 2998, 48 h, read-out: GI; method in brief: as §1
HCT-116 = test: Growth inhibition of human HCT116 cells at 10 uM after 48 hrs by SRB assay relative to control; settings: HCT-116, 48 h, read-out: GI; method in brief: as §1
HCT-15 = test: Growth inhibition of human HCT15 cells at 10 uM after 48 hrs by SRB assay relative to control; settings: HCT-15, 48 h, read-out: GI; method in brief: as §1
SF-295 = test: Growth inhibition of human SF295 cells at 10 uM after 48 hrs by SRB assay relative to control; settings: SF-295, 48 h, read-out: GI; method in brief: as §1
SF-539 = test: Growth inhibition of human SF539 cells at 10 uM after 48 hrs by SRB assay relative to control; settings: SF-539, 48 h, read-out: GI; method in brief: as §1
SNB-75 = test: Growth inhibition of human SNB75 cells at 10 uM after 48 hrs by SRB assay relative to control; settings: SNB-75, 48 h, read-out: GI; method in brief: as §2
U-251 = test: Growth inhibition of human U251 cells at 10 uM after 48 hrs by SRB assay relative to control; settings: U-251, 48 h, read-out: GI; method in brief: as §2
LOX IMVI = test: Growth inhibition of human LOXIMVI cells at 10 uM after 48 hrs by SRB assay relative to control; settings: read-out: GI; method in brief: as §1
Malme-3M = test: Growth inhibition of human MALME-3M cells at 10 uM after 48 hrs by SRB assay relative to control; settings: read-out: GI; method in brief: as §1
SK-MEL-2 = test: Growth inhibition of human SK-MEL-2 cells at 10 uM after 48 hrs by SRB assay relative to control; settings: SK-MEL-2, 48 h, read-out: GI; method in brief: as §1
SK-MEL-28 = test: Growth inhibition of human SK-MEL-28 cells at 10 uM after 48 hrs by SRB assay relative to control; settings: SK-MEL-28, 48 h, read-out: GI; method in brief: as §1
SK-MEL-5 = test: Growth inhibition of human SK-MEL-5 cells at 10 uM after 48 hrs by SRB assay relative to control; settings: SK-MEL-5, 48 h, read-out: GI; method in brief: as §1
UACC-257 = test: Growth inhibition of human UACC257 cells at 10 uM after 48 hrs by SRB assay relative to control; settings: UACC-257, 48 h, read-out: GI; method in brief: as §2
IGROV-1 = test: Growth inhibition of human IGROV1 cells at 10 uM after 48 hrs by SRB assay relative to control; settings: IGROV-1, 48 h, read-out: GI; method in brief: as §1
NCI/ADR-RES = test: Growth inhibition of human NCI/ADR-RES cells at 10 uM after 48 hrs by SRB assay relative to control; settings: read-out: GI; method in brief: as §1
786-0 = test: Growth inhibition of human 786-0 cells at 10 uM after 48 hrs by SRB assay relative to control; settings: 786-0, 48 h, read-out: GI; method in brief: as §1
RXF 393 = test: Growth inhibition of human RXF393 cells at 10 uM after 48 hrs by SRB assay relative to control; settings: RXF 393, 48 h, read-out: GI; method in brief: as §1
SN12C = test: Growth inhibition of human SN12C cells at 10 uM after 48 hrs by SRB assay relative to control; settings: read-out: GI; method in brief: as §1
TK-10 = test: Growth inhibition of human TK10 cells at 10 uM after 48 hrs by SRB assay relative to control; settings: TK-10, 48 h, read-out: GI; method in brief: as §2
DU-145 = test: Growth inhibition of human DU145 cells at 10 uM after 48 hrs by SRB assay relative to control; settings: DU-145, 48 h, read-out: GI; method in brief: as §1
MCF7 = test: Growth inhibition of human MCF7 cells at 10 uM after 48 hrs by SRB assay relative to control; settings: MCF7, 48 h, read-out: GI; method in brief: as §1
Hs-578T = test: Growth inhibition of human Hs 578T cells at 10 uM after 48 hrs by SRB assay relative to control; settings: read-out: GI; method in brief: as §1
MDA-MB-468 = test: Growth inhibition of human MDA-MB-468 cells at 10 uM after 48 hrs by SRB assay relative to control; settings: MDA-MB-468, 48 h, read-out: GI; method in brief: as §1

Row | Structure (SMILES) | inhibition of growth at 10 µM (CCRF-CEM) | inhibition of growth at 10 µM (HL-60(TB)) | inhibition of growth at 10 µM (K562) | inhibition of growth at 10 µM (RPMI-8226) | inhibition of growth at 10 µM (SR) | inhibition of growth at 10 µM (A549) | inhibition of growth at 10 µM (HOP-92) | inhibition of growth at 10 µM (NCI-H226) | inhibition of growth at 10 µM (NCI-H23) | inhibition of growth at 10 µM (NCI-H322M) | inhibition of growth at 10 µM (COLO 205) | inhibition of growth at 10 µM (HCC 2998) | inhibition of growth at 10 µM (HCT-116) | inhibition of growth at 10 µM (HCT-15) | inhibition of growth at 10 µM (SF-295) | inhibition of growth at 10 µM (SF-539) | inhibition of growth at 10 µM (SNB-75) | inhibition of growth at 10 µM (U-251) | inhibition of growth at 10 µM (LOX IMVI) | inhibition of growth at 10 µM (Malme-3M) | also measured
1 | COc1cc2oc(-c3cccc(C(=O)Nc4ccccc4)c3)cc(=O)c2c(O)c1OC | -0.19% | 7.3% | 2.93% | 16.5% | 4.29% | 39.7% | 94.7% | 26.8% | 13.1% | 33.6% | 7.73% | 10.3% | 53.7% | 7.23% | 30% | 80.6% | 78.2% | 63.1% | 11.9% | 35.5% | inhibition of growth at 10 µM (SK-MEL-2): 35%; inhibition of growth at 10 µM (SK-MEL-28): 12.6%; inhibition of growth at 10 µM (SK-MEL-5): 28.3%; inhibition of growth at 10 µM (UACC-257): 15.7%; inhibition of growth at 10 µM (IGROV-1): 14.6%; inhibition of growth at 10 µM (NCI/ADR-RES): 20.9%; inhibition of growth at 10 µM (786-0): 68.5%; inhibition of growth at 10 µM (RXF 393): 43.5%; inhibition of growth at 10 µM (SN12C): 25.2%; inhibition of growth at 10 µM (TK-10): 39.2%; inhibition of growth at 10 µM (DU-145): 34.4%; inhibition of growth at 10 µM (MCF7): 21.9%; inhibition of growth at 10 µM (Hs-578T): 88.9%; inhibition of growth at 10 µM (MDA-MB-468): 30.6%
2 | COc1ccc(C(=O)Nc2cccc(-c3cc(=O)c4c(O)c(OC)c(OC)cc4o3)c2)cc1 | 11.9% | 15.4% | 11.9% | 25.2% | 20.8% | 15.1% | 42.3% | 41.4% | 15.7% | 8.16% | -7.69% | 19.4% | 30.2% | 7.47% | 20.6% | 15.3% | 32.5% | 28.9% | 6.47% | 0.28% | inhibition of growth at 10 µM (SK-MEL-2): 16.6%; inhibition of growth at 10 µM (SK-MEL-28): 9.4%; inhibition of growth at 10 µM (SK-MEL-5): 16.2%; inhibition of growth at 10 µM (UACC-257): 13.6%; inhibition of growth at 10 µM (IGROV-1): 2.38%; inhibition of growth at 10 µM (NCI/ADR-RES): 13.3%; inhibition of growth at 10 µM (786-0): 24.5%; inhibition of growth at 10 µM (RXF 393): 4.27%; inhibition of growth at 10 µM (SN12C): 25.7%; inhibition of growth at 10 µM (TK-10): 18.4%; inhibition of growth at 10 µM (DU-145): 5.4%; inhibition of growth at 10 µM (MCF7): 9.78%; inhibition of growth at 10 µM (Hs-578T): 25.8%; inhibition of growth at 10 µM (MDA-MB-468): -6.18%
